Experimental data taken from article PMC7413308 (ARKIVOC : free online journal of organic chemistry, 2018).
Entries after “also recorded” stand apart in the source; their conditions may differ.

Key:
[1] = poly (I:C) animal model of schizophrenia; cited from earlier work
[2] = In vitro microsomal stability of analogs; assay type: in vitro ADME, human; conditions: footnote b: compound not detected after 20 minutes
[3] = In vitro liver microsomal stability; assay type: in vitro ADME, dog; conditions: 4 μM compound, 37 °C, 30 minutes
[4] = system: rhesus monkeys; conditions: cited from earlier work
[5] = In vitro microsomal stability of analogs; assay type: in vitro ADME, mouse; conditions: footnote d: assessed at 1-hour incubation time
[6] = system: HEK293 (kidney) cell line; assay: In vitro cytotoxicity, cell viability; assay type: cell-based; conditions: 48 h incubation, Cell-Titer Glo cell viability
[7] = system: rats; assay: Prepulse inhibition; assay type: in vivo; conditions: 30 mg/kg, IP, one hour before testing, PCP·HCl 1.5 mg/kg SC ten minutes prior to testing
How it was run: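 Rats received the test compound at 30 mg/kg ip one hour before testing, then PCP·HCl (1.5 mg/kg, sc) ten minutes before testing to disrupt PPI. Startle to an auditory stimulus was measured with a non-startling auditory prepulse at 5, 10 and 15 decibels. Results were expressed as mean (+SEM) percent prepulse inhibition and compared with PCP-treated controls given 0 mg/kg drug.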

[8] = system: mice; assay: 6 Hz electroshock seizure assay; assay type: in vivo; conditions: i.p. 100 mg/kg, time points 1/4, 1/2, 1, 2, and 4 hours, 100 mg/kg
How it was run: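 Mice received the test compound i.p. at 100 or 150 mg/kg, depending on the compound. At various time points after dosing, a 6 Hz electroshock lasting 3 seconds was delivered through a corneal electrode. Each animal was then observed for convulsions and scored as protected or not.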

[9] = system: HEPG2 (liver) cell line; assay: In vitro cytotoxicity, cell viability; assay type: cell-based; conditions: 48 h incubation, Cell-Titer Glo cell viability
[10] = In vitro liver microsomal stability; assay type: in vitro ADME, rat; conditions: 4 μM compound, 37 °C, 30 minutes
[11] = In vitro liver microsomal stability; assay type: in vitro ADME, mouse; conditions: 4 μM compound, 37 °C, 30 minutes
[12] = system: mice; assay: Rotarod assay, i.p. dosing; assay type: in vivo; conditions: 100 mg/kg i.p., 30 minutes prior to testing, 6 rpm, n=8
How it was run: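 Mice (n=8) were given the test compound at 100 mg/kg ip 30 minutes before being placed on a rod rotating at 6 rpm for a 1-minute trial. Any mouse that fell 3 times during the trial was scored as toxic (ataxic or sedated).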

[13] = system: mice, rats and primates; conditions: cited from earlier work
[14] = system: rats; conditions: cited from earlier work
[15] = In vitro liver microsomal stability; assay type: in vitro ADME, human; conditions: 4 μM compound, 37 °C, 30 minutes

For `C#Cc1ccc2c(c1)C(c1ccccc1F)=N[C@@H](C)c1c(C(=O)OCC)ncn1-2` [compound 2], the “Effect on amphetamine-induced hyperactivity” value [1] is listed as “successfully mitigated the amphetamine-induced hyperactivity”, the “Microsomal stability (HLM) % remaining” value [2] is listed as < 5.0^b % and the “Microsomal stability (HLM) Half-life” value [2] is listed as < 5^b min. The “Liver microsomal stability (%-remaining) DLM” value [3] was 90.7%, the Anxiolytic effect [4] was “exerted anxiolytic effects” and the “Microsomal stability (MLM) % remaining” value [5] was 78.0 ± 0.2^d %. The “Microsomal stability (MLM) Half-life” value [5] was 155 ± 9^d min, the “HEK293 LD50” value [6] was 28.0 ± 4.1 µM and the “Reversal of PCP-induced PPI deficit” value [7] was “reversed PCP-induced prepulse inhibition (PPI) of acoustic startle; also recorded: significantly reversed the PPI deficit; also recorded: reversed the PPI deficits induced by PCP”. For the same compound, the “Protection from 6 Hz electroshock-induced seizures” value [8] was “able to protect some subjects”, the “HEPG2 LD50” value [9] was 73.5 ± 14.4 µM and the “Liver microsomal stability (%-remaining) RLM” value [10] was 6.0%. For the same compound, the “Liver microsomal stability (%-remaining) MLM” value [11] was 66.5%, the “Ataxia in rotarod assay” value [12] was “neither 1 nor 2 produced significant ataxia” and the “Toxicity in pharmacological assays” value [13] was “not toxic”. For the same compound, the Anxiolytic effect [14] was “exerted anxiolytic effects”, the “Liver microsomal stability (%-remaining) HLM” value [15] was 3% and the “Liver microsomal stability (%-remaining) HLM” value ([15]; listed as SH-053-2'F-S-CH3 (2)) was 2.3%.
